Results: article PMC11665275 (Organic & Biomolecular Chemistry, 2024)
Square brackets hold non-standard residues; d marks the D form. Ends that are not written are not given here. Orn = NCCC[C@H](N)C(=O)O; Dab = NCC[C@H](N)C(=O)O; Dap = NC[C@H](N)C(=O)O

Assay: Circular dichroism
Assay type: physicochemical
Settings: CD, PBS pH 7.4 (aqueous), 200 μM peptide, 25 °C, from MRE at 222 nm
Outline: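 Spectra taken at 25 °C in PBS (137 mM NaCl, 2.7 mM KCl, 10 mM Na2HPO4, 1.8 mM KH2PO4, pH 7.4) with 200 μM peptide in a 0.1 cm quartz cuvette. Scanned 195–260 nm at 5 nm min−1, 0.50 nm bandwidth, 16 s integration. A single scan was solvent-corrected and converted to MRE. Helicity was calculated using the number of residues in the potential helical region and an empirical end-effect correction.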

| Substance | % Helicity in PBS (value in parentheses) [%] |
| --- | --- |
| AMRL[Dab]KFF[Dab]DFILQRKK [5_2–9_2] | 0.9 |
| AMRL[Orn]KFF[Dap]DFILQRKK [5_3–9_1] | 0.1 |
